Measurements pooled from the literature.
Compare with care: the assays were run in different laboratories.

CN(C)CCOc1ccc(C=Nc2ccccc2N=Cc2ccc(OCCN(C)C)cc2O)c(O)c1.[Ga+3]
solubility (water): > 50000 µg/mL

c1cc(-c2ccc3ncnc(Nc4ncco4)c3c2)cc(N2C[C@H]3C[C@@H]2CO3)c1
solubility (aqueous buffer; pH 7.4, 25 °C): 6 µM

Cc1ccc2c(c1)C(=O)C1(O)CCN(c3ccccc3)C1=N2 (centres unmarked)
solubility (PBS; pH 7.4): 21 µM

CC(C)C[C@@H]1NC(=O)[C@H](CCC(=O)O)NC(=O)[C@H]2CCCN2C(=O)[C@@H](N)CSSC[C@@H](C(=O)O)NC(=O)[C@H]2CCCN2C(=O)[C@@H](Cc2ccccc2)NC(=O)[C@H](CC(C)C)NC(=O)[C@H]([C@@H](C)O)NC(=O)[C@H](C(C)C)NC1=O
thermodynamic solubility (aqueous buffer; 18 h, pH 7.4): 679 µM

CCC(CNc1nc(-c2cn3ccnc3cc2C)nc2ccccc12)c1ccccc1 (centres unmarked)
solubility (water): 1.3 µM

CC1(CC(F)(F)F)NC(=O)N(c2ccc(F)c(C(F)(F)F)c2)C1=O (centres unmarked)
kinetic solubility (nephelometry; aqueous buffer): ≤ 50 µg/mL

CC(C)C[C@H]1C(=O)N2CCC[C@H]2C(=O)N[C@@H](CC(N)=O)C(=O)N[C@H](Cc2ccc(O)cc2)C(=O)N[C@H]([C@H](C)O)C(=O)N[C@@H](Cc2ccc(O)cc2)C(=O)N[C@H](C(=O)O)CSSC[C@H](N)C(=O)N[C@@H](Cc2ccccc2)C(=O)N[C@@H](C(C)C)C(=O)N1C
thermodynamic solubility (aqueous buffer; 18 h, pH 7.4): 760 µM

CCCSc1ccc2nc(NC(=O)OC)[nH]c2c1
thermodynamic solubility (simulated gastric fluid; 24 h, pH 1.2, 37 °C, acidic): ~300 µg/mL

CC(C)C[C@H]1C(=O)N[C@H]([C@H](C)O)C(=O)N[C@@H](C)C(=O)N[C@@H](Cc2ccccc2)C(=O)N[C@H](C(=O)O)CSSC[C@H](N)C(=O)N2CCC[C@@H]2C(=O)N[C@@H](CCC(=O)O)C(=O)N[C@@H](C(C)C)C(=O)N2CCC[C@H]2C(=O)N1C
solubility (aqueous buffer; 18 h, pH 7.4): 692 µM

COc1cc(C(=O)c2nc(-c3cccc4[nH]ccc34)c[nH]2)cc(OC)c1OC
thermodynamic solubility (PBS; pH 7.4): 5.25 µM

COc1cc(N2CC[C@@]3(O)C(=O)c4cc(C)c(C)cc4N=C23)ccn1
solubility (PBS; pH 7.4): 42 µM

Oc1ccccc1C=Nc1ccccc1N=Cc1ccccc1O.[Ga+3]
solubility (water): < 100 µg/mL

CC[C@H](C)[C@@H]1NC(=O)CNC(=O)[C@@H](CC(C)C)NC(=O)[C@@H](C(C)C)NC(=O)[C@H]2CCCN2C(=O)[C@@H](CC(C)C)NC(=O)[C@H](Cc2ccccc2)NC(=O)[C@@H]2CCCN2C(=O)[C@H](CC(C)C)NC(=O)[C@H](CO)NC(=O)CNC(=O)[C@H]([C@@H](C)O)NC1=O
solubility (aqueous buffer; 18 h, pH 7.4): 692 µM

O=C1NC2(CCC2)C(=O)N1c1ccc(F)c(C(F)(F)F)c1
kinetic solubility (nephelometry; aqueous buffer): ≤ 50 µg/mL
